Molecular target: GABA-A receptor; anion channel
Assay: Ability to inhibit [3H]-Ro- 15-1788 binding to Gamma-aminobutyric acid A receptor alpha in vitro in rat cortical membranes
Format: cell membranes
In short: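 Cortex from male Wistar rats (150–200 g) homogenized in 30 mM Tris-HCl pH 7.4, washed, incubated 30 min at 37 °C to remove endogenous GABA, stored frozen. Nonspecific binding defined with 1 μM clonazepam. Filtration on GF/C, scintillation counting; IC50 from single-concentration inhibition formula.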

Structure (SMILES): Cc1ccc2oc(-c3cc(C(=O)O)cc([N+](=O)[O-])c3)cc(=O)c2c1
- Ki: > 1700 nM

Structure (SMILES): COc1cccc(-c2cc(=O)c3cc(C)ccc3o2)c1
- Ki: 99 nM

Structure (SMILES): Cc1ccc(O)c(-c2cc(=O)c3cc(C)ccc3o2)c1
- Ki: 7.8 nM

Structure (SMILES): CCCCOc1cccc(-c2cc(=O)c3cc(C)ccc3o2)c1
- Ki: 710 nM

Structure (SMILES): Cc1ccc2oc(-c3cc(O)cc(C(=O)O)c3)cc(=O)c2c1
- Ki: > 1600 nM

Structure (SMILES): Cc1ccc2oc(-c3ccccc3N)cc(=O)c2c1
- Ki: 700 nM

Structure (SMILES): Cc1ccc2oc(-c3ccc(N)cc3)cc(=O)c2c1
- Ki: 2600 nM

Structure (SMILES): Cc1ccc2oc(-c3cccc(N)c3)cc(=O)c2c1
- Ki: 1200 nM

Structure (SMILES): COC(=O)c1cc(O)cc(-c2cc(=O)c3cc(C)ccc3o2)c1
- Ki: > 1600 nM

Structure (SMILES): Cc1ccc2oc(-c3ccc(C)c(C)c3)cc(=O)c2c1
- Ki: > 1700 nM

Structure (SMILES): COc1cc(CO)cc(-c2cc(=O)c3cc(C)ccc3o2)c1
- Ki: > 1600 nM

Structure (SMILES): CC(C)c1ccc2oc(-c3ccccc3)cc(=O)c2c1
- Ki: 720 nM

Structure (SMILES): Cc1cc(C)cc(-c2cc(=O)c3cc(C)ccc3o2)c1
- Ki: > 1500 nM

Structure (SMILES): COc1ccc(Br)cc1-c1cc(=O)c2cc(C)ccc2o1
- Ki: > 1500 nM

Structure (SMILES): COC(=O)c1cc(N)cc(-c2cc(=O)c3cc(C)ccc3o2)c1
- Ki: > 1900 nM

Structure (SMILES): Cc1ccc2oc(-c3ccccc3O)cc(=O)c2c1
- Ki: 6.2 nM

Structure (SMILES): Cc1ccc2oc(-c3cc(C(=O)O)cc(C(=O)O)c3)cc(=O)c2c1
- Ki: > 1600 nM

Structure (SMILES): COC(=O)c1cc(C(=O)OC)cc(-c2cc(=O)c3cc(C)ccc3o2)c1
- Ki: > 1600 nM

Structure (SMILES): Cc1cccc2c(=O)cc(-c3ccccc3)oc12
- Ki: > 1700 nM

Structure (SMILES): CCCc1ccc2oc(-c3ccccc3)cc(=O)c2c1
- Ki: 480 nM

Structure (SMILES): Cc1ccc2oc(-c3cccc(C(=O)O)c3)cc(=O)c2c1
- Ki: > 1700 nM

Structure (SMILES): COC(=O)c1cccc(-c2cc(=O)c3cc(C)ccc3o2)c1
- Ki: 220 nM

Structure (SMILES): CCc1ccc2oc(-c3ccccc3)cc(=O)c2c1
- Ki: 180 nM

Structure (SMILES): Cc1ccc2oc(-c3cccc(C(=O)OC(C)C)c3)cc(=O)c2c1
- Ki: 180 nM

Structure (SMILES): CCC(CC)COC(=O)c1cccc(-c2cc(=O)c3cc(C)ccc3o2)c1
- Ki: 610 nM

Structure (SMILES): COc1ccc(C)cc1-c1cc(=O)c2cc(C)ccc2o1
- Ki: > 1500 nM

Structure (SMILES): Cc1ccc2oc(-c3cc(CO)cc(CO)c3)cc(=O)c2c1
- Ki: > 1500 nM

Structure (SMILES): COc1cc(C(=O)O)cc(-c2cc(=O)c3cc(C)ccc3o2)c1
- Ki: > 1600 nM

Structure (SMILES): Cc1ccc2oc(-c3cccc(C(F)(F)F)c3)cc(=O)c2c1
- Ki: 9.8 nM

Structure (SMILES): COc1ccccc1-c1cc(=O)c2cc(C)ccc2o1
- Ki: 820 nM

Structure (SMILES): Cc1ccc2oc(-c3cccc(Br)c3)cc(=O)c2c1
- Ki: 12 nM

Structure (SMILES): COC(=O)c1cc(OC)cc(-c2cc(=O)c3cc(C)ccc3o2)c1
- Ki: 3000 nM

Structure (SMILES): Cc1ccc2oc(-c3cc(Br)ccc3O)cc(=O)c2c1
- Ki: 0.9 nM

Structure (SMILES): Cc1ccc2oc(-c3cccc(O)c3)cc(=O)c2c1
- Ki: 390 nM

Structure (SMILES): CCOC(=O)c1cc(N)cc(-c2cc(=O)c3cc(C)ccc3o2)c1
- Ki: 3600 nM

Structure (SMILES): COC(=O)c1cc(CO)cc(-c2cc(=O)c3cc(C)ccc3o2)c1
- Ki: > 1500 nM

Structure (SMILES): Cc1ccc2oc(-c3cccnc3)cc(=O)c2c1
- Ki: 130 nM

Structure (SMILES): COC(=O)c1cc(-c2cc(=O)c3cc(C)ccc3o2)cc([N+](=O)[O-])c1
- Ki: > 2100 nM

Structure (SMILES): CCC(CC)COc1cccc(-c2cc(=O)c3cc(C)ccc3o2)c1
- Ki: 1000 nM

Structure (SMILES): Cc1ccc2oc(-c3ccccc3)cc(=O)c2c1 [6-METHYLFLAVONE]
- Ki: 180 nM

— ChEMBL document CHEMBL1135589, “Refinement and evaluation of a pharmacophore model for flavone derivatives binding to the benzodiazepine site of the GABA(A) receptor” (J Med Chem, 2002)
